# In PubChem BioAssay:
# Active and inactive are the calls of the source.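 Rule for the calls, unless noted: active = inhibition of the reporter signal at or above 50%; inactive = inhibition below 50%.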
# How the values were obtained:
# [1] = inhibitors of TNFa-induced NFkB p65 translocation, primary screen, imaging, HUVEC, MLSMR starter and 10KST1 sets (AID 438;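 active = inhibition above 20% together with a positive visual image hit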;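 note: compound added about 3h40 before a 20 min TNFalpha stimulation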;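 for inhibition: signal is the nuclear over cytoplasmic p65 intensity ratio per well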); settings: HUVEC TNFa-induced p65 nuclear translocation; cell count: measured here: nuclei count (cytotoxicity indicator), at 2.08 µM; inhibition: at 2 µM, stronger effect = higher value, 0% TNFa-plus-vehicle, 100% no-TNFa wells
# [2] = reduction of polyQ htt aggregates in cells – imaging, exon1htt(103Q)mCFP cells, high-content imaging, primary screen (AID 483;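 active = visual image review flags a hit and inhibition of aggregation exceeds 20%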;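 note: compound exposure lasted 3 days before fixation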;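 for nuclei count: percent of the per-plate median nuclei count of sample wells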); settings: exon1htt(103Q)mCFP cell line, aggregate imaging, at 2 µM; inhibition of aggregation: stronger effect = higher value; nuclei count: measured here: cell count, toxicity
# [3] = endothelial E-selectin expression blockers – imaging, HUVEC, immunofluorescence, MLSMR starter and 10KST1 sets, primary screen (AID 487;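 active = visually confirmed hit in the image check and inhibition above 20%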;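 for inhibition: signal is fraction of cell area covered by stained E-selectin grains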;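 for nuclei count: 100% = median nuclei count of all wells on the same plate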); settings: HUVEC TNFalpha-induced E-selectin immunofluorescence imaging, at 2 µM; inhibition: stronger effect = higher value; nuclei count: measured here: cell number, toxicity
# [4] = target: Voltage-gated potassium channel subunit beta-2 (Rattus norvegicus) (UniProt P62483); test: inhibitors of rat Kvbeta2 reductase activity – biochemical, NADPH fluorescence, primary screen (AID 622;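 active = fluorescence slope higher than the sample average by over 3 SD, cut at about -0.22 in these data, passing the limit was not always enough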;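 note: slope of raw intensity against log time taken from 70 to 1610 s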); settings: recombinant KvBeta, 4-cyanobenzaldehyde reduction, at 10 µM, stronger effect = higher value
# Sequence of Voltage-gated potassium channel subunit beta-2 (Rattus norvegicus) (P62483 whole entry, looked up): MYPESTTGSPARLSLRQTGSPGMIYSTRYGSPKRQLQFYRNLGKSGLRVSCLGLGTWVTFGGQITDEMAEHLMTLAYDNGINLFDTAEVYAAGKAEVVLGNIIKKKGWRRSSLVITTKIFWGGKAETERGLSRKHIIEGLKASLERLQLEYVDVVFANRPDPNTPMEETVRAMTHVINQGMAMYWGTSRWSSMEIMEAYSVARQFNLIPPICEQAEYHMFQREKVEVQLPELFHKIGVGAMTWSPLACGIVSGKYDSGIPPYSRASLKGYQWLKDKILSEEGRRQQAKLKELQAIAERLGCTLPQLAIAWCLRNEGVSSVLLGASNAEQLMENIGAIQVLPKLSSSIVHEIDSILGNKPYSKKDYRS
# [5] = target: Voltage-gated potassium channel subunit beta-2 (Rattus norvegicus) (UniProt P62483); test: enhancers of rat Kvbeta2 NADPH turnover – biochemical, NADPH fluorescence, primary screen (AID 623;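 active = NADPH fluorescence slope more negative than the mean of all samples by about 3 SD, 99.7% confidence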;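 note: fluorescence intensity change per second fitted from 20 to 320 s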); settings: Recombinant KvBeta, NADPH fluorescence decrease slope, 10 min; at 10 µM; stronger effect = lower value
# [6] = target: Muscarinic acetylcholine receptor M4 (Homo sapiens) (UniProt P08173); test: M4-linked GIRK flux change, two-sided – cell-based, HEK293 M4/GIRK, thallium flux, BTC-AM, M4 allosteric agonist project, primary screen (AID 625;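 active = fluorescence slope after compound addition differing from the mean of all tested samples at 99.7% confidence, mostly higher but some lower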;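 note: thallium influx through GIRK channels coupled to M4 in HEK293 cells with BTC-AM dye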); settings: at 10 µM, actives lie on both sides
# Sequence of Muscarinic acetylcholine receptor M4 (Homo sapiens) (P08173 whole entry, looked up): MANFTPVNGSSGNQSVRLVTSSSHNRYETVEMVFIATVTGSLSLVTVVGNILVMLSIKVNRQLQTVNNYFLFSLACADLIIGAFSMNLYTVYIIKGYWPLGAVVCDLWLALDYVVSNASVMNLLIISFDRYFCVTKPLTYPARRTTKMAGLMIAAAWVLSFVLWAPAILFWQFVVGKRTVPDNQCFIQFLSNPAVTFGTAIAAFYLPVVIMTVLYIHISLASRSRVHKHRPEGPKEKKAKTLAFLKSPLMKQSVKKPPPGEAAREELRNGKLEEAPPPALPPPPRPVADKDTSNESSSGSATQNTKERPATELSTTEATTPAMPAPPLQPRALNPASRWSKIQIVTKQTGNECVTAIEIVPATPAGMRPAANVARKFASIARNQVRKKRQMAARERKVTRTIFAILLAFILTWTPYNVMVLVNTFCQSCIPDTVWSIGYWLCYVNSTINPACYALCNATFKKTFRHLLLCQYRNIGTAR
# Method in brief: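 assay system = HEK293 cells with M4 receptor and GIRK channels | medium = pH 7.3 thallium assay buffer | doses = 10 µM final, single point | timing = cells overnight at 37 °C, BTC-AM loading 1 h, reads 2 min total | signal = BTC-AM fluorescence, 1 Hz kinetic reads | read-out = post-addition slope, 15–24 s, of baseline-normalized fluorescence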
# [7] = blockers of RIG-like receptor reporter activation – cell-based, Sendai virus stimulus, luciferase, 10K MLSCN set, TLR/RLR signaling modifier project, primary screen (AID 602276;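 active = inhibition at or above 50% at 10 µM; inactive = inhibition below 50%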;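 note: firefly luciferase from ISG56 promoter only with Renilla not read in this screen; 0% = Sendai virus plus DMSO and 100% = medium plus DMSO without virus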); settings: HEK293 RL24 IRF3 luciferase reporter, at 10 µM, stronger effect = higher value
# [8] = TLR3 IRF3 reporter activation blockers – cell-based, poly I:C stimulus, luciferase, 10K MLSCN set, primary screen (AID 602277); settings: HEK293-TLR3 RL24 IRF3 luciferase reporter, at 10 µM, stronger effect = higher value
Compound,cell count [1],inhibition [1],inhibition of aggregation [2],nuclei count [2] [%],inhibition [3],nuclei count [3] [%],fluorescence slope [4],NADPH fluorescence slope [5],fluorescence slope [6],inhibition [7],inhibition [8]
CC1(C)C2CCC1(CS(=O)(=O)NCc1ccc(C(=O)O)cc1)C(=O)C2 (centres undefined),517,-16.3% (inactive),1.1% (inactive),90.1,46.1% (inactive),100,-0.606 (inactive),2.9e-05 (inactive),0.00724 (inactive),36.1% (inactive),30.6% (inactive)
Cn1c(=O)c2c(nc(SCC(=O)NCc3ccc4c(c3)OCO4)n2Cc2ccccc2)n(C)c1=O,641,-14.8% (inactive),10.5% (inactive),104,-33% (inactive),115,-0.473 (inactive),-3.8e-05 (inactive),0.0042 (inactive),12.6% (inactive),11.8% (inactive)
CCCCCCC(=O)c1c(C)[nH]c(C(=O)OCC)c1C,310,-4.2% (inactive),14.4% (inactive),59.6,-54.5% (inactive),102,-0.517 (inactive),-2.8e-05 (inactive),0.00442 (inactive),-13.2% (inactive),-55.3% (inactive)
O=C(Cn1c(=O)[nH]n(-c2ccccc2)c1=O)N1CCCc2ccccc21,328,0% (inactive),-15.3% (inactive),117,-87.1% (inactive),118,-0.387 (inactive),-5.1e-05 (inactive),0.00957 (inactive),14.4% (inactive),25.6% (inactive)
CCn1c(=O)cc(SCC(=O)N2CCN(C3CCCCC3)CC2)c2ccccc21,417,-5.2% (inactive),-6.7% (inactive),131,-69.8% (inactive),108,-0.565 (inactive),1.7e-06 (inactive),0.0055 (inactive),8.4% (inactive),65.5% (active)
c1ccc2c(c1)Cn1c-2nc2ccccc21,700,-28.4% (inactive),5.7% (inactive),80.7,-26.5% (inactive),114,-0.349 (inactive),-6.3e-05 (inactive),0.00562 (inactive),-36.1% (inactive),-131% (inactive)
O=C(c1ccc(Cl)cc1)C1CCN(C(=O)NC2CCCCC2)CC1,456,-15% (inactive),13.9% (inactive),86.5,-37.3% (inactive),104,-0.541 (inactive),-1.3e-05 (inactive),0.00452 (inactive),4.14% (inactive),-12.4% (inactive)
O=C1CC(c2cccc(Cl)c2)CC(O)=C1C=NCCCO (centres undefined),498,-18.1% (inactive),0.4% (inactive),87.3,28.3% (inactive),98.3,-0.393 (inactive),4.1e-05 (inactive),0.00604 (inactive),16.7% (inactive),20.9% (inactive)
CC(C)(C)NC(=O)C(c1ccco1)N(C(=O)Cn1nnc(-c2ccc(F)cc2)n1)c1ccccc1 (centres undefined),422,9.2% (inactive),-1.8% (inactive),99.8,-146% (inactive),122,-0.551 (inactive),8.1e-06 (inactive),0.00525 (inactive),15.8% (inactive),26.6% (inactive)
Cc1ccc(-c2cc(C(F)F)nc(NCc3cccnc3)n2)cc1,590,-26.5% (inactive),-44.3% (inactive),81.9,-97.8% (inactive),118,-0.467 (inactive),-1.4e-06 (inactive),0.00586 (inactive),7% (inactive),-13.6% (inactive)
COc1cc(OC)c(C(=O)Nc2ccc(N(C)C)cc2)cc1OC,369,5.2% (inactive),7.1% (inactive),94,-85.5% (inactive),116,-0.448 (inactive),-4.1e-05 (inactive),0.00454 (inactive),-79.1% (inactive),99.1% (active)
CC1CN(c2nc3ccccn3c(=O)c2/C=C(\C#N)S(=O)(=O)c2ccccc2)CC(C)O1 (centres undefined),570,8.1% (inactive),3.6% (inactive),98.6,56.6% (inactive),104,-0.513 (inactive),-0.000138 (inactive),0.00288 (inactive),-1.56% (inactive),-21.6% (inactive)
O=C(NC1(C(F)(F)F)NC(=O)N(Cc2ccco2)C1=O)c1cccnc1 (centres undefined),495,1.8% (inactive),1.2% (inactive),104,-26.5% (inactive),122,-0.461 (inactive),-8.5e-05 (inactive),0.00405 (inactive),9.43% (inactive),12.8% (inactive)
CCOCCCNc1ncnc2c1[nH]c1ccccc12,252,7.8% (inactive),-7.5% (inactive),72.9,-49.2% (inactive),109,-0.513 (inactive),-0.000137 (inactive),0.00341 (inactive),-24.7% (inactive),-100% (inactive)
